Reference: ChEMBL document CHEMBL1949503, “Design, synthesis, theoretical calculations and biological evaluation of new non-symmetrical choline kinase inhibitors” (Eur J Med Chem, 2012)
pIC50: −log10 of the molar value.

Experiments:
Homo sapiens [1] = species on record: Homo sapiens; test: Inhibition of human choline kinase assessed as incorporation of 14C from [methyl-14C]choline into phosphocholine at 10 uM after 20 mins by liquid scintillation counter
Outline: (§1)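 Enzyme source was HepG2 cytosol (cells sonicated in 275 mM Tris pH 8.5, 12000 g supernatant), about 50 µg protein. Final mix: 100 mM Tris pH 8.5, 10 mM MgCl2, 10 mM ATP, with inhibitor. Started with 1 mM [methyl-14C]choline, 37 °C for 20 min, stopped by boiling. Phosphocholine was separated on silica TLC and counted by scintillation. IC50 was derived from the concentration series.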

Homo sapiens [2] = species on record: Homo sapiens; test: Inhibition of human choline kinase assessed as incorporation of 14C from [methyl-14C]choline into phosphocholine at 50 uM after 20 mins by liquid scintillation counter; outline: as §1
HepG2 [3] = test: Cytotoxicity against human HepG2 cells at 10 uM after 24 hrs using crystal violet staining by microplate reader analysis; assay type: functional; conditions: HepG2, 24 h
Outline: (§2)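 HepG2 cells in MEM with 10% FBS were seeded at 10 000 cells/well and grown 24 h. The medium was then replaced with fresh medium/10% FBS, and cells were exposed to inhibitors for 24 h, or to none. Cells were fixed with 1.1% glutaraldehyde, stained with 0.1% crystal violet and solubilised in 10% acetic acid. A590 was converted to cell number with a standard curve.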

HepG2 [4] = test: Cytotoxicity against human HepG2 cells at 50 uM after 24 hrs using crystal violet staining by microplate reader analysis; assay type: functional; conditions: HepG2, 24 h; outline: as §2
[5] = Inhibition of human choline kinase assessed as incorporation of 14C from [methyl-14C]choline into phosphocholine after 20 mins by liquid scintillation counter; outline: as §1
HepG2 [6] = test: Cytotoxicity against human HepG2 cells after 24 hrs using crystal violet staining by microplate reader analysis; assay type: functional, cell-based; conditions: HepG2, 24 h; outline: as §2

| SMILES | inhibition (Homo sapiens [1]) [%] | inhibition (Homo sapiens [2]) [%] | pIC50 [5] | inhibition at 10 µM (HepG2 [3]) [%] | inhibition at 50 µM (HepG2 [4]) [%] | pIC50 (HepG2 [6]) |
| --- | --- | --- | --- | --- | --- | --- |
| Nc1ncnc2c1ncn2Cc1ccc(CCc2ccc(C[n+]3ccc(N4CCCC4)cc3)cc2)cc1 | 28.6 | 46.9 | – | 30.1 | 45 | – |
| Nc1ncnc2c1ncn2Cc1ccc(CCCCc2ccc(C[n+]3ccc(N4CCCC4)cc3)cc2)cc1 | 36.9 | 41.9 | – | 15.4 | 90.1 | – |
| Nc1ncn(Cc2ccc(CCCCc3ccc(C[n+]4ccc(N5CCCC5)cc4)cc3)cc2)c2ncnc1-2 | 22.6 | 59.9 | – | 13.7 | 46.5 | – |
| CN(C)c1cc[n+](Cc2ccc(CCCCc3ccc(Cn4cnc5c(N)ncnc54)cc3)cc2)cc1 | 66.7 | 89.7 | 4.97 | 10.2 | 45.5 | 4.30 |
| CN(C)c1cc[n+](Cc2ccc(CCc3ccc(Cn4cnc5c(N)ncnc54)cc3)cc2)cc1 | 38.6 | 81 | – | 10.5 | 10.5 | – |
| Nc1ncnc2c1ncn2Cc1ccc(-c2ccc(C[n+]3ccc(N4CCCC4)cc3)cc2)cc1 | 50.2 | 72.8 | – | 10.4 | 45 | – |
| CN(C)c1cc[n+](Cc2ccc(-c3ccc(Cn4cnc5c(N)ncnc54)cc3)cc2)cc1 | 37.6 | 51 | – | 0 | 10.3 | – |
| Nc1ncnc2c1ncn2Cc1ccc(C[n+]2ccc(N3CCCC3)cc2)cc1 | 0 | 27 | – | 0 | 15.5 | – |
| Nc1ncn(Cc2ccc(CCc3ccc(C[n+]4ccc(N5CCCC5)cc4)cc3)cc2)c2ncnc1-2 | 0.1 | 24.8 | – | 11.6 | 30 | – |

The next lines start with results.

| inhibition (Homo sapiens [1]) [%] | inhibition (Homo sapiens [2]) [%] | pIC50 [5] | SMILES | inhibition at 10 µM (HepG2 [3]) [%] | inhibition at 50 µM (HepG2 [4]) [%] | pIC50 (HepG2 [6]) |
| --- | --- | --- | --- | --- | --- | --- |
| 25 | 50.2 | – | CN(C)c1cc[n+](Cc2ccc(Cn3cnc(N)c4ncnc3-4)cc2)cc1 | 10.3 | 2.5 | – |
| 46.7 | 54.1 | – | CN(C)c1cc[n+](Cc2ccc(Cn3cnc4c(N)ncnc43)cc2)cc1 | 0 | 5.1 | – |
| 62.3 | 71.4 | 5.21 | CN(C)c1cc[n+](Cc2ccc(-c3ccc(Cn4cnc(N)c5ncnc4-5)cc3)cc2)cc1 | 10 | 7 | – |
| 61.3 | 68.2 | – | CN(C)c1cc[n+](Cc2ccc(CCCCc3ccc(Cn4cnc(N)c5ncnc4-5)cc3)cc2)cc1 | 14.3 | 56.1 | 4.41 |
